The results in this text go back to ChEMBL document CHEMBL1130053, “Synthesis and biological evaluation of the enantiomers of the potent and selective A1-adenosine antagonist 1,3-dipropyl-8-[2-(5,6-epoxynorbonyl)]-xanthine” (J Med Chem, 1997).

Each structure is given as a SMILES string.

In general, Ki refers to the dissociation constant of the complex between target and ligand, obtained from inhibition or displacement.

Assay [1] concerns the target T1, Adenosine receptor A1 (Rattus norvegicus, UniProt P25099).
T1 sequence (P25099 whole entry): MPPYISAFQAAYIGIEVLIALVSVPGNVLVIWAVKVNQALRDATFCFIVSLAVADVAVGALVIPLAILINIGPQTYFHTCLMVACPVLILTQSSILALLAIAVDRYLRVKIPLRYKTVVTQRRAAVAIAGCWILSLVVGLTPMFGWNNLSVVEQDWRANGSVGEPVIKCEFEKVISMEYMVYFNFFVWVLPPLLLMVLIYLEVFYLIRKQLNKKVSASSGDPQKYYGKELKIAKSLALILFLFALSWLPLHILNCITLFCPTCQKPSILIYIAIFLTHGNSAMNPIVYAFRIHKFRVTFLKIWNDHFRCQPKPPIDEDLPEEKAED
Kind of assay: Binding affinity for Adenosine A1 receptor of rat forebrain.

Assay [2] has as its target T2, Adenosine receptor A1 (Cavia porcellus, UniProt P47745).
T2 sequence (P47745 whole entry): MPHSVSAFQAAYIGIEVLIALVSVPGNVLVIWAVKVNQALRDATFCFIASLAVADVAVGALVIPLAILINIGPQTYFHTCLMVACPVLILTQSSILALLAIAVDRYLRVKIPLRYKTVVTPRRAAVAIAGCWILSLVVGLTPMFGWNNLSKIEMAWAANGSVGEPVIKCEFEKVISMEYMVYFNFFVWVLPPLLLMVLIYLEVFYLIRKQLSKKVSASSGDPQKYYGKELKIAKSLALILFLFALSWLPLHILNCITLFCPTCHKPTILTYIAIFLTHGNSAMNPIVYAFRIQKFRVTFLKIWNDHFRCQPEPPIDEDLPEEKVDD
As to the kind of experiment: Binding affinity for Adenosine A1 receptor from Guinea pig membranes.

Assay [3] addresses T3, Adenosine receptor A1 (Homo sapiens, UniProt P30542).
T3 sequence (P30542 whole entry): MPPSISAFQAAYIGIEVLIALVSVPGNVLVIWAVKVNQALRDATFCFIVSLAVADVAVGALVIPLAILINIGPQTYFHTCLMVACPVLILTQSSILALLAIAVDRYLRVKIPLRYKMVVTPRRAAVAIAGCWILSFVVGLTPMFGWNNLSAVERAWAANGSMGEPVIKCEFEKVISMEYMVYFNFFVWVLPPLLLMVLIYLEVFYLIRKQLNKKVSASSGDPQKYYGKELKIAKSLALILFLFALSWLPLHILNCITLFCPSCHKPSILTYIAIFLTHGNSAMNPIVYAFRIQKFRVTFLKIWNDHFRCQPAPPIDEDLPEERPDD
Kind of assay: Inhibition of binding to membranes from HEK293 cells expressing human Adenosine A1 receptor. The assay is classed as cell membranes.

Assay [4] concerns the target Adenosine A2 receptor (Rattus norvegicus, UniProt P29276+P30543). As to the kind of experiment: Binding affinity for Adenosine A2 receptor from rat striatal membranes.
Assay [5] deals with Rattus norvegicus. As to the kind of experiment: Potassium ion output (collected per 4 h) in Saline -Loaded Rats at 0.01 mg /kg intravenous dose. The assay is classed as functional. The gist of the method: (§1)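 Sprague-Dawley rats (250-350 g), 2 h equilibration, then tail-vein dosing (vehicle 50% saline/40% PEG/10% ethanol, 1.0 mL/kg). This was followed at once by 40 mL/kg saline po. Urine collected 4 h in metabolic cages, volume by weight, Na⁺/K⁺ by flame photometry. n = 6-7 per dose, mean ± SEM, 1-way ANOVA with Bonferroni test versus vehicle.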

In assay [6] the test system is Rattus norvegicus. Kind of assay: Potassium ion output (collected per 4 h) in Saline -Loaded Rats at 0.1 mg /kg intravenous dose. Type of assay: functional. The gist of the method: as §1
Assay [7] relates to Rattus norvegicus. As to the kind of experiment: Potassium ion output (collected per 4 h) in Saline -Loaded Rats at 1.0 mg /kg intravenous dose. The assay is classed as functional. The gist of the method:
as §1

Assay [8] has as its system Rattus norvegicus. Kind of assay: Sodium ion output (collected per 4 h) in Saline -Loaded Rats at 0.01 mg /kg intravenous dose. The assay is classed as functional. The gist of the method: as §1
The test system of assay [9] is Rattus norvegicus. As to the kind of experiment: Sodium ion output (collected per 4 h) in Saline -Loaded Rats at 0.1 mg /kg intravenous dose. The assay is classed as functional. The gist of the method: as §1
Assay [10] concerns Rattus norvegicus. As to the kind of experiment: Sodium ion output (collected per 4 h) in Saline -Loaded Rats at 1.0 mg /kg intravenous dose. The assay is classed as functional. The method, boiled down:
as §1

Assay [11] has as its system Rattus norvegicus. As to the kind of experiment: Urine output (collected per 4 h) in Saline -Loaded Rats at 0.01 mg /kg intravenous dose. Type of assay: functional. The gist of the method: as §1
Assay [12] deals with Rattus norvegicus. Kind of assay: Urine output (collected per 4 h) in Saline -Loaded Rats at 0.1 mg /kg intravenous dose. The assay is classed as functional. The method, boiled down: as §1
The test system of assay [13] is Rattus norvegicus. As to the kind of experiment: Urine output (collected per 4 h) in Saline -Loaded Rats at 1.0 mg /kg intravenous dose. The assay is classed as functional. The gist of the method:
as §1

In the case of `CCCn1c(=O)c2nc(C3CC4CC3C3OC43)[nH]c2n(CCC)c1=O` (stereo in doubt), the Ki in [1] turned out to be 1.43 nM; in assay [2], 3.15 nM; in assay [3], 0.82 nM; in assay [4], 309 nM. Also, the K+ output in assay [5] amounted to 1.1 mmol/kg; in assay [6] it was 1.22 mmol/kg; in [7] it was 1.42 mmol/kg. For the same compound, the Na+ output was determined as 3.54 mmol/kg in [8], 5.14 mmol/kg in assay [9] and 6.54 mmol/kg in [10]. The Urine output in [11] was found to be 23.2 mL/kg; in assay [12] it was 33 mL/kg; in [13] it was 43.2 mL/kg.

For the compound `CCCn1c(=O)c2nc(C3CC4CC3C3OC43)[nH]c2n(CCC)c1=O` (stereo in doubt; 12), the Ki turned out to be 0.67 nM in assay [1], 1.43 nM in assay [2], 0.45 nM in assay [3] and 1250 nM in assay [4]. For the same compound, the values for the K+ output in assay [5], in assay [6] and in assay [7] were 0.75 mmol/kg, 1.34 mmol/kg and 1.09 mmol/kg, respectively. For the same compound, the values for the Na+ output in assay [8], in [9] and in assay [10] were 3.02 mmol/kg, 5.29 mmol/kg and 5.86 mmol/kg, respectively. In addition, the figures for the Urine output in assay [11], in [12] and in assay [13] were 21.7 mL/kg, 35.1 mL/kg and 37.1 mL/kg, respectively.

For `CCCn1c(=O)c2nc(C34CC5CC(CC3C5)C4)[nH]c2n(CCC)c1=O` [ROLOFYLLINE], the Ki in assay [4] amounted to 510 nM.

With `CCCn1c(=O)c2nc(C3CC4CC3C3OC43)[nH]c2n(CCC)c1=O` (stereo in doubt; 8), the Ki in assay [1] is 5.12 nM; in [2], 3.17 nM; in assay [3] it was 0.8 nM; in assay [4], 551 nM. Further, the K+ output was 0.97 mmol/kg in [5], 0.89 mmol/kg in assay [6] and 1.84 mmol/kg in assay [7]. Also, the Na+ output is 3.8 mmol/kg in assay [8], 4.56 mmol/kg in assay [9] and 5.99 mmol/kg in [10]. Also, the values for the Urine output in assay [11], in assay [12] and in assay [13] were 26.8 mL/kg, 31.3 mL/kg and 44.1 mL/kg, respectively.
